Laboratory results as given in ChEMBL document CHEMBL1156340 (J Med Chem, 2010).
Converted amounts (≈) assume the structure as drawn.

What was measured:
[1] = Plasma clearance in BALB/c mouse at 6 mg/kg, iv; assay type: ADME, organism-based; set-up: dose 6 mg/kg, route intravenous
In short: (§1)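 Single-dose plasma pharmacokinetics with at least 3 animals per study. Tmax comes from oral dosing, and clearance and Vss from the parenteral arm. In rat that arm was given intra-arterially; in mouse, dog and monkey it was intravenous. Bioavailability is absolute, comparing the oral and parenteral arms.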

[2] = Volume of distribution at steady state in BALB/c mouse at 6 mg/kg, iv; assay type: ADME, organism-based; set-up: dose 6 mg/kg, route intravenous; conditions: in vivo, read-out: Vdss; in short: as §1
[3] = Half life in BALB/c mouse at 6 mg/kg, iv; assay type: ADME, organism-based; set-up: dose 6 mg/kg, route intravenous; conditions: in vivo
In short: (§2)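 Single-dose pharmacokinetics in each species by oral and intravenous routes; the rat intravenous arm was given intra-arterially. n ≥ 3 per study. Mouse exposure is reported as AUC0-8h.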

[4] = Tmax in BALB/c mouse at 12 mg/kg, po; assay type: ADME, organism-based; set-up: dose 12 mg/kg, route oral; conditions: in vivo; in short: as §1
[5] = Cmax in BALB/c mouse at 12 mg/kg, po; assay type: ADME, organism-based; set-up: dose 12 mg/kg, route oral; conditions: in vivo; in short: as §2
[6] = Oral bioavailability in BALB/c mouse at 12 mg/kg; assay type: ADME, organism-based; conditions: in vivo; in short: as §2
[7] = AUC in Sprague-Dawley rat at 5 mg/kg, ia; assay type: ADME, organism-based; set-up: dose 5 mg/kg, route intra-arterial; conditions: plasma
In short: (§3)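 Single-dose pharmacokinetic study with at least 3 animals per study; the ia route is intra-arterial administration.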

[8] = Plasma clearance in Sprague-Dawley rat at 5 mg/kg, ia; assay type: ADME, organism-based; set-up: dose 5 mg/kg, route intra-arterial; in short: as §1
[9] = Volume of distribution at steady state in Sprague-Dawley rat at 5 mg/kg, ia; assay type: ADME, organism-based; set-up: dose 5 mg/kg, route intra-arterial; conditions: in vivo, read-out: Vdss; in short: as §1
[10] = Half life in Sprague-Dawley rat at 5 mg/kg, ia; assay type: ADME, organism-based; set-up: dose 5 mg/kg, route intra-arterial; conditions: in vivo; in short: as §2
[11] = Tmax in Sprague-Dawley rat at 10 mg/kg, po; assay type: ADME, organism-based; set-up: dose 10 mg/kg, route oral; conditions: in vivo; in short: as §1
[12] = Cmax in Sprague-Dawley rat at 10 mg/kg, po; assay type: ADME, organism-based; set-up: dose 10 mg/kg, route oral; conditions: in vivo; in short: as §2
[13] = AUC in Sprague-Dawley rat at 10 mg/kg, po; assay type: ADME, organism-based; set-up: dose 10 mg/kg, route oral; conditions: plasma; in short: as §3
[14] = Oral bioavailability in Sprague-Dawley rat at 10 mg/kg; assay type: ADME, organism-based; conditions: in vivo; in short: as §1
[15] = AUC in dog at 1 mg/kg, iv; assay type: ADME, organism-based, Canis lupus familiaris; set-up: dose 1 mg/kg, route intravenous; conditions: plasma; in short: as §3
[16] = Plasma clearance in dog at 1 mg/kg, iv; assay type: ADME, organism-based, Canis lupus familiaris; set-up: dose 1 mg/kg, route intravenous; in short: as §1
[17] = Volume of distribution at steady state in dog at 1 mg/kg, iv; assay type: ADME, organism-based, Canis lupus familiaris; set-up: dose 1 mg/kg, route intravenous; conditions: in vivo, read-out: Vdss; in short: as §1
[18] = Half life in dog at 1 mg/kg, iv; assay type: ADME, organism-based, Canis lupus familiaris; set-up: dose 1 mg/kg, route intravenous; conditions: in vivo; in short: as §2
[19] = Tmax in dog at 2 mg/kg, po; assay type: ADME, organism-based, Canis lupus familiaris; set-up: dose 2 mg/kg, route oral; conditions: in vivo; in short: as §1
[20] = Cmax in dog at 2 mg/kg, po; assay type: ADME, organism-based, Canis lupus familiaris; set-up: dose 2 mg/kg, route oral; conditions: in vivo; in short: as §2
[21] = AUC in dog at 2 mg/kg, po; assay type: ADME, organism-based, Canis lupus familiaris; set-up: dose 2 mg/kg, route oral; conditions: plasma; in short: as §3
[22] = Oral bioavailability in dog at 2 mg/kg, po; assay type: ADME, organism-based, Canis lupus familiaris; conditions: in vivo; in short: as §1
[23] = AUC in cynomolgus monkey at 1 mg/kg, iv; assay type: ADME, organism-based, Macaca fascicularis; set-up: dose 1 mg/kg, route intravenous; conditions: plasma; in short: as §3
[24] = Plasma clearance in cynomolgus monkey at 1 mg/kg, iv; assay type: ADME, organism-based, Macaca fascicularis; set-up: dose 1 mg/kg, route intravenous; in short: as §1
[25] = Volume of distribution at steady state in cynomolgus monkey at 1 mg/kg, iv; assay type: ADME, organism-based, Macaca fascicularis; set-up: dose 1 mg/kg, route intravenous; conditions: in vivo, read-out: Vdss; in short: as §1
[26] = Half life in cynomolgus monkey at 1 mg/kg, iv; assay type: ADME, organism-based, Macaca fascicularis; set-up: dose 1 mg/kg, route intravenous; conditions: in vivo; in short: as §2
[27] = Tmax in cynomolgus monkey at 2 mg/kg, po; assay type: ADME, organism-based, Macaca fascicularis; set-up: dose 2 mg/kg, route oral; conditions: in vivo; in short: as §1
[28] = Cmax in cynomolgus monkey at 2 mg/kg, po; assay type: ADME, organism-based, Macaca fascicularis; set-up: dose 2 mg/kg, route oral; conditions: in vivo; in short: as §2
[29] = AUC in cynomolgus monkey at 2 mg/kg, po; assay type: ADME, organism-based, Macaca fascicularis; set-up: dose 2 mg/kg, route oral; conditions: plasma; in short: as §3
[30] = Oral bioavailability in cynomolgus monkey at 2 mg/kg, po; assay type: ADME, organism-based, Macaca fascicularis; conditions: in vivo; in short: as §1
[31] = Crystalline aqueous solubility at pH 6.5; assay type: physicochemical; conditions: aqueous solution
[32] = Crystalline aqueous solubility at pH 7.9; assay type: physicochemical; conditions: aqueous solution
[33] = Metabolic stability in mouse liver microsomes assessed as glutathione conjugate at 30 uM in presence of glutathione; assay type: ADME, Microsome
In short: (§4)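 Liver microsomes (mouse, rat or human) were fortified with 5 mM glutathione and incubated with 30 μM compound, then screened for glutathione conjugates.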

Liver microsomes [34] = assay: Metabolic stability in rat liver microsomes assessed as glutathione conjugate at 30 uM in presence of glutathione; assay type: ADME, Microsome; in short: as §4
Liver microsomes [35] = assay: Metabolic stability in human liver microsomes assessed as glutathione conjugate at 30 uM in presence of glutathione; assay type: ADME, Microsome; in short: as §4
[36] = AUC (0 to 8 h) in BALB/c mouse at 6 mg/kg, iv; conditions: plasma
[37] = AUC (0 to 8 h) in BALB/c mouse at 12 mg/kg, po; conditions: plasma

clearance [1]: 10.8 mL/min/kg | Vd [2]: 1.3 L/kg | half-life [3]: 180 min | Tmax [4]: 15 min | Cmax [5]: 23.8 µM | bioavailability [6]: 88% | AUC [7]: 48 µM·h | clearance [8]: 4.3 mL/min/kg | Vd [9]: 0.7 L/kg | half-life [10]: 192 min | Tmax [11]: 24 min | Cmax [12]: 43 µM | AUC [13]: 88 µM·h | bioavailability [14]: 91% | AUC [15]: 3.9 µM·h | clearance [16]: 9.5 mL/min/kg | Vd [17]: 1.8 L/kg | half-life [18]: 474 min | Tmax [19]: 54 min | Cmax [20]: 1000 nM | AUC [21]: 4.5 µM·h | bioavailability [22]: 58% | AUC [23]: 5.8 µM·h | clearance [24]: 8.9 mL/min/kg | Vd [25]: 3.5 L/kg | half-life [26]: 714 min | Tmax [27]: 48 min | Cmax [28]: 1900 nM | AUC [29]: 8.5 µM·h | bioavailability [30]: 75% | solubility thermodynamic [31]: 280 µg/mL (≈ 629 µM) | solubility thermodynamic [32]: > 4000 µg/mL | Stability [33]: Stable | Stability (Liver microsomes [34]): Stable | Stability (Liver microsomes [35]): Stable | AUC(0-8h) [36]: 19.3 µM·h | AUC(0-8h) [37]: 33.9 µM·h
SMILES: COC(=O)N(CC(=O)O)Cc1cccc(OCc2nc(-c3ccc(Cl)cc3)oc2C)c1
